According to ChEMBL document CHEMBL1148728, “Synthesis, biological activity, and crystal structure of potent nonnucleoside inhibitors of HIV-1 reverse transcriptase that retain activity against mutant forms of the enzyme” (J Med Chem, 2007):
pEC50, pIC50: −log10 of the molar value. Activity calls are given as the source filed them. The calls are words filed in the database; no cut-off is given here.

How the values were obtained:
[1] = system: Human immunodeficiency virus 1; assay: Antiviral activity against HIV1 infected CEM cells; assay type: functional, organism-based; settings: for pEC50: Human immunodeficiency virus 1, CCRF-CEM; for Activity: CCRF-CEM
In short: (§1)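 Cell-based assay in HIV-1-infected CEM cells, read out as protection from virus-induced cell killing.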

[2] = system: Human immunodeficiency virus 1; assay: Antiviral activity against HIV1 with RT Y188C mutation by cytopathic cell killing assay; assay type: functional, organism-based
[3] = system: Human immunodeficiency virus 1; assay: Antiviral activity against HIV1 with RT L100I mutation by cytopathic cell killing assay; assay type: functional, organism-based
[4] = Toxicity against CEM cells; assay type: cell-based; settings: human, CEM (CCRF-CEM) cells; read-out: TC50 (the source's name)
[5] = system: Human immunodeficiency virus 1; assay: Antiviral activity against HIV1 with RT V106A mutation by cytopathic cell killing assay; assay type: functional, organism-based
[6] = system: Human immunodeficiency virus 1; assay: Antiviral activity against HIV1 with RT K101E mutation by cytopathic cell killing assay; assay type: functional, organism-based
[7] = system: Human immunodeficiency virus 1; assay: Antiviral activity against wild type HIV1 NL4-3 by cytopathic cell killing assay; assay type: functional, organism-based; settings: Human immunodeficiency virus 1, NL4-3; in short: as §1
[8] = system: Human immunodeficiency virus 1; assay: Antiviral activity against HIV1 with RT V108I mutation by cytopathic cell killing assay; assay type: functional, organism-based
[9] = system: Human immunodeficiency virus 1; assay: Antiviral activity against HIV1 with RT Y181C mutation by cytopathic cell killing assay; assay type: functional, organism-based
[10] = system: Human immunodeficiency virus 1; assay: Antiviral activity against HIV1 with RT K103N mutation by cytopathic cell killing assay; assay type: functional, organism-based
[11] = target: Human immunodeficiency virus type 1 reverse transcriptase (Human immunodeficiency virus 1) (UniProt Q72547); assay: Inhibition of HIV1 reverse transcriptase at 1 uM
In short: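 Wild-type HIV-1 RT enzyme screen with rC-dG template-primer. Percent inhibition is the mean of two experiments, each run in triplicate.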

[12] = target: Human immunodeficiency virus type 1 reverse transcriptase (Human immunodeficiency virus 1, UniProt Q72547); assay: Inhibition of HIV1 NL4-3 reverse transcriptase

Row | inhibition [11] [%] | SMILES | pEC50 [1] | pEC50 [2] | pEC50 [3] | CC50 [4] [nM] | pEC50 [5] | pEC50 [6] | pEC50 [7] | pEC50 [8] | pEC50 [9] | pEC50 [10] | pIC50 [12] | Activity [1]
1 | – | [N-]=[N+]=NCc1cccc2c1nc(-c1c(F)cccc1F)n2Cc1c(F)cccc1F | 7.35 | 6.66 | 7.10 | > 100000 | 6.21 | 6.22 | 7.35 | 7.59 | 6.55 | 5.83 | – | –
2 | – | O=Cc1cccc2c1nc(-c1c(F)cccc1F)n2Cc1c(F)cccc1F | 6.92 | – | – | 820 | – | – | – | – | – | – | – | –
3 | – | CN(C)C(=O)c1cccc2c1nc(-c1c(F)cccc1F)n2Cc1c(F)cccc1F | – | – | – | 80100 | – | – | – | – | – | – | – | inactive
4 | 30 | O=[N+]([O-])c1ccc2c(c1)nc(-c1c(F)cccc1F)n2Cc1c(F)cccc1F | – | – | – | – | – | – | – | – | – | – | – | –
5 | – | N#Cc1cccc2c1nc(-c1c(F)cccc1F)n2Cc1c(F)cccc1F | 6.37 | – | – | 26700 | – | – | – | – | – | – | – | –
6 | – | Oc1cccc2c1nc(-c1c(F)cccc1F)n2Cc1c(F)cccc1F | 6.19 | – | – | > 100000 | – | – | – | – | – | – | – | –
7 | 37 | Cc1cc(C)c2nc(-c3c(F)cccc3F)n(Cc3c(F)cccc3F)c2c1 | – | – | – | – | – | – | – | – | – | – | – | –
8 | 69 | Fc1cccc(F)c1Cn1c(-c2c(F)cccc2F)nc2ccc(Cl)cc21 | – | – | – | – | – | – | – | – | – | – | – | –
9 | – | OCc1cccc2c1nc(-c1c(F)cccc1F)n2Cc1c(F)cccc1F | 7.64 | 6.77 | 7.70 | 58100 | 5.23 | 5.30 | 7.32 | 7.64 | 6.14 | 4.87 | – | –
10 | – | Nc1cccc2c1nc(-c1c(F)cccc1F)n2Cc1c(F)cccc1F | 6.34 | 5.70 | 5.92 | 26300 | – | < 4.70 | 6.40 | 5.48 | 5.04 | 5.51 | 6.55 | –
11 | – | N=C(NO)c1cccc2c1nc(-c1c(F)cccc1F)n2Cc1c(F)cccc1F | 6.72 | – | – | 23100 | – | – | – | – | – | – | – | –
12 | 42 | Cc1ccc2nc(-c3c(F)cccc3F)n(Cc3c(F)cccc3F)c2c1 | – | – | – | – | – | – | – | – | – | – | – | –
13 | – | CC(=O)NCc1cccc2c1nc(-c1c(F)cccc1F)n2Cc1c(F)cccc1F | – | – | – | 20800 | – | – | – | – | – | – | – | inactive
14 | – | CC(=O)OCc1cccc2c1nc(-c1c(F)cccc1F)n2Cc1c(F)cccc1F | 7.23 | 7.48 | 7.17 | 55800 | 5.35 | 7.60 | 7.21 | 7.89 | 5.63 | 7.57 | – | –
15 | – | NCc1cccc2c1nc(-c1c(F)cccc1F)n2Cc1c(F)cccc1F | 7.43 | 4.94 | – | 49300 | 5.03 | 5.83 | 5.87 | 5.60 | 4.89 | < 4.30 | – | –
16 | – | COc1cccc2c1nc(-c1c(F)cccc1F)n2Cc1c(F)cccc1F | 7.22 | – | 6.80 | 44300 | – | 5.55 | 7.22 | 5.55 | 6.59 | < 4.30 | 8.14 | –
17 | – | CC(=O)N(C)c1cccc2c1nc(-c1c(F)cccc1F)n2Cc1c(F)cccc1F | 7.70 | 6.27 | 5.78 | > 100000 | 7.30 | 6.19 | 7.40 | < 5.00 | 6.40 | < 5.00 | 6.49 | –
18 | – | CN(C)c1cccc2c1nc(-c1c(F)cccc1F)n2Cc1c(F)cccc1F | 5.63 | – | – | > 100000 | – | – | – | – | – | – | 4.40 | –

Row | inhibition [11] [%] | SMILES | pEC50 [1] | pEC50 [2] | pEC50 [3] | CC50 [4] [nM] | pEC50 [5] | pEC50 [6] | pEC50 [7] | pEC50 [8] | pEC50 [9] | pEC50 [10] | pIC50 [12] | Activity [1]
19 | – | CNc1cccc2c1nc(-c1c(F)cccc1F)n2Cc1c(F)cccc1F | 5.77 | – | – | 27200 | – | – | – | – | – | – | 5.31 | –
20 | 22 | Cc1ccc2c(c1)nc(-c1c(F)cccc1F)n2Cc1c(F)cccc1F | – | – | – | – | – | – | – | – | – | – | – | –
21 | – | CC(C)c1cccc2c1nc(-c1c(F)cccc1F)n2Cc1c(F)cccc1F | 5.20 | – | – | 27000 | – | – | – | – | – | – | – | –
22 | – | O=[N+]([O-])c1cccc2c1nc(-c1c(F)cccc1F)n2Cc1c(F)cccc1F | 5.62 | – | – | 30100 | – | – | – | – | – | – | 5.73 | –
23 | – | CC(=O)Nc1cccc2c1nc(-c1c(F)cccc1F)n2Cc1c(F)cccc1F | 5.83 | – | 5.49 | 39300 | – | – | 5.71 | – | < 4.00 | < 4.00 | 4.26 | –
24 | – | CC(=O)N(C)Cc1cccc2c1nc(-c1c(F)cccc1F)n2Cc1c(F)cccc1F | 6.24 | – | – | 20600 | – | – | – | – | – | – | – | –
25 | – | COCc1cccc2c1nc(-c1c(F)cccc1F)n2Cc1c(F)cccc1F | 7.22 | – | – | – | – | – | – | – | – | – | – | –
26 | 48 | Fc1cccc(F)c1Cn1c(-c2c(F)cccc2F)nc2cc(Cl)ccc21 | – | – | – | – | – | – | – | – | – | – | – | –
27 | – | Fc1cccc(F)c1Cn1c(-c2c(F)cccc2F)nc2c(CCl)cccc21 | 6.74 | 6.24 | 7.10 | 13400 | 5.33 | 6.34 | 6.80 | 6.68 | 5.62 | 5.48 | – | –
28 | – | COC(=O)c1cccc2c1nc(-c1c(F)cccc1F)n2Cc1c(F)cccc1F | – | – | – | 57700 | – | – | – | – | – | – | 3.80 | inactive
29 | 26 | Cc1ccc2c(nc(-c3c(F)cccc3F)n2Cc2c(F)cccc2F)c1C | – | – | – | – | – | – | – | – | – | – | – | –
30 | 43 | Fc1cccc(F)c1Cn1c(-c2c(F)cccc2F)nc2cc(Br)ccc21 | – | – | – | – | – | – | – | – | – | – | – | –
31 | – | CCc1cccc2c1nc(-c1c(F)cccc1F)n2Cc1c(F)cccc1F | 6.09 | – | 5.61 | 26100 | – | < 4.30 | 6.05 | < 4.30 | 5.14 | < 4.30 | 4.76 | –
32 | – | Cc1ccnc2c1NC(=O)c1cccnc1N2C1CC1 [NEVIRAPINE] | 7.46 | 7.00 | 6.14 | – | 5.63 | 5.96 | 7.00 | 6.70 | 5.31 | 5.96 | – | –
33 | 1 | Cc1cccc2nc(-c3c(F)cccc3F)n(Cc3c(F)cccc3F)c12 | – | – | – | – | – | – | – | – | – | – | – | –
34 | – | NC(=O)c1cccc2c1nc(-c1c(F)cccc1F)n2Cc1c(F)cccc1F | 5.31 | – | – | > 100000 | – | – | – | – | – | – | – | –
35 | – | O=C(O)c1cccc2c1nc(-c1c(F)cccc1F)n2Cc1c(F)cccc1F | – | – | – | 23500 | – | – | – | – | – | – | – | inactive
36 | – | N#CCc1cccc2c1nc(-c1c(F)cccc1F)n2Cc1c(F)cccc1F | 7.22 | – | – | – | – | – | 7.22 | – | 5.66 | 5.38 | – | –

Row | SMILES | inhibition [11] [%] | pEC50 [1] | pEC50 [2] | pEC50 [3] | CC50 [4] [nM] | pEC50 [5] | pEC50 [6] | pEC50 [7] | pEC50 [8] | pEC50 [9] | pEC50 [10] | pIC50 [12] | Activity [1]
37 | Fc1cccc(F)c1Cn1c(-c2c(F)cccc2F)nc2ccccc21 | 50 | 5.77 | – | – | 18800 | – | – | – | – | – | – | 6.96 | –
38 | Cc1cccc2c1nc(-c1c(F)cccc1F)n2Cc1c(F)cccc1F | 71 | 6.36 | 5.64 | 6.52 | > 100000 | – | 4.78 | 6.30 | 5.55 | 5.22 | 5.09 | 6.70 | –
39 | Fc1cccc(F)c1Cn1c(-c2c(F)cccc2F)nc2c(Br)cccc21 | 78 | 6.43 | 5.43 | 6.30 | 24500 | – | < 4.70 | 6.30 | 5.38 | 4.97 | < 4.70 | 5.79 | –
40 | Fc1cccc(F)c1Cn1c(-c2c(F)cccc2F)nc2c(Cl)cccc21 | 75 | 6.36 | 5.47 | 6.52 | 30400 | – | < 4.70 | 6.30 | 5.49 | 5.08 | 4.99 | 5.58 | –
